H9c2 TAG inh: inhibitors of triacylglycerol accumulation | H9c2 cells, Nile Red lipid (TAG) fluorescence; cells loaded with 200 µM oleic acid | AID 651582 | inhibition, % at 12.5 µM | 230,000 tested, 0.66% active;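 active = pattern-corrected inhibition of lipid staining of at least 50% with the nuclear-stain viability signal not falling by more than 50%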;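 also: 0% = DMSO wells and 100% = triacsin C control wells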
H9c2 protect: modulators protecting cardiomyocytes from myocardial damage. H9c2 cardiomyocytes, H2O2 injury protection, ATPLite, 2 h. 360,000 tested, 0.63% active. AID 588492. protection from H2O2 cell death, % at 20 µM;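 active = compounds giving at least 50% protection of heart cells from peroxide-induced death in the single-dose screen, raw or plate-pattern-corrected value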;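 also: 0% = DMSO wells with peroxide and 100% = DMSO wells without peroxide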
DDE Tn6 FP inh: DD(E)-Tn6 binding inhibition, primary FP screen; P02675; Fibrin DD(E) TRITC-Tn6 fluorescence polarization displacement; inhibition, % at 8.3 µM; 370,000 tested, 0.21% active;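 active = inhibition above a per-campaign cutoff: mean of compounds within control limits plus 3 SD, cut at about 15% in these data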;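 also: 0% = median of all compound wells on the plate and 100% = blocking peptide control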
MT1-MMP act inh: MT1-MMP (human) activation inhibition. HT1080 RFP-PRO-GFP cells, GFP/RFP ratio fluorescence, overnight; percent of plate control window, DMSO zero. 360,000 tested, 0.061% active. AID 651647. GFP/RFP ratio change, % at 20 µM. P50281;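 active = GFP/RFP ratio change of at least 30% with cell ATP level not reduced by more than half and red fluorescence within 50% of control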
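Read-out: GFP/RFP fluorescence ratio; Test system: RFP-PRO-GFP reporter HT1080 cells; Compound dosing: single-point 20 µM compound, 1% DMSO; Times: overnight compound exposure at 37 °C.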
DDE Tn7 FP inh: inhibitors of Tn7 peptide binding to human fibrin DD(E). 370,000 tested, 0.13% active. inhibition, % at 8.3 µM. FP displacement of FITC-Tn7 peptide from fibrin DD(E); 0% = median of compound wells per plate;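 active = inhibition above the mean of compounds falling within the control limits plus 3 SD of them, cut at about 14% in these data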;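 also: 0% = plate median of compound wells and 100% = 10 µM Aha-Tn7 peptide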
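Assay system: human fibrin DD(E). Input: DD(E) 2 µM final. Medium: Tris buffer with calcium and detergent, pH 7.8. Compound dosing: single point at 8.3 µM. Timing: 10 min plus 3 h, room temperature. Technique: fluorescence polarization of the labelled Tn7 tracer. Read-out: percent inhibition. Replicates: singlicate testing.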
DAGLB inh: blocks human DAGLB lipase activity. Q8NCG7. HEK293T DAGLB membrane lysate, EnzChek fluorogenic substrate. inhibition, % at 5.17 µM. 340,000 tested, 0.059% active; in the data active = inhibition above about 34%;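 also: 0% = enzyme with vehicle and 100% = wells lacking enzyme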
DAGLB confirm: DAGLB (human) inhibition, confirmation screen. shares compounds with DAGLB inh. 190 tested, 73% active. HEK293T DAGLB membrane lysate, EnzChek fluorogenic substrate. inhibition, % at 5.17 µM;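 active = mean inhibition over triplicate wells above a set limit taken from the primary lipase screen, cut at about 34% in these data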;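 also: 0% = DAGLB with DMSO and 100% = wells lacking DAGLB enzyme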
* = called active by the depositor; . = no result shown. Sampled rows, rich in hits. Any-hit rate of the full collection: about 1.4%.

SMILES	H9c2 TAG inh	H9c2 protect	DDE Tn6 FP inh	MT1-MMP act inh	DDE Tn7 FP inh	DAGLB inh	others
COC(=O)[C@H](CC(C)C)N(CCCc1cn(Cc2ccccc2)nn1)S(=O)(=O)c1ccc(F)cc1Br	.	.	-3	.	-2	.
O=C1N[C@H](Cc2ccccc2)COC(=O)[C@@H](Cc2ccc(F)cc2)CC/C=C/C[C@H]1CC(=O)N(CCO)Cc1ccccc1	16	42	0	-15	-2	-2
CCCCCN1CCCCC(NC(=O)c2ccccc2C)C1=O (centres undefined)	.	.	-2	.	-1	.
Cc1ccc(C)c(NC(=O)/C(C#N)=C/c2cn(CC(=O)NCc3ccco3)c3ccccc23)c1	.	10	0	-8	0	46*	DAGLB confirm=48*
Cc1[nH]c2ccccc2c1C(c1ccccn1)N1CCCC1 (centres undefined)	-6	7	-3	0	4	0
Oc1ccc(N=Nc2nc(-c3ccccc3)c(-c3ccccc3)[nH]2)cc1	.	29	0	9	-1	38*	DAGLB confirm=31
CCOC(=O)[C@]12CCCC3=C1N(CCC3)C(=O)[C@@H](CC(=O)NCCc1ccccc1OC)C2	.	.	-1	.	4	.
N#C/C(N=Nc1ccccc1O)=N\Nc1ccccc1O	16	-8	-6	-50	-1	41*	DAGLB confirm=83*
Nc1cc2c(cc1[N+](=O)[O-])-c1ccccc1C2=NO	11	-2	-6	-16	-4	35*	DAGLB confirm=32
O=S1(=O)CCC(N=Cc2cc(Br)ccc2O)C1 (centres undefined)	-23	70*	-2	6	-3	8
COC(=O)c1cc2c(c3c4cc(C)ccc4n(S(=O)(=O)c4ccc(C)cc4)c13)C(=O)N(C)C2	.	.	2	.	-6	.
Cc1cc(NC(c2ccc(Cl)cc2)c2ccc3cccnc3c2O)no1 (centres undefined)	-50	58*	3	-1	11	5
COc1ccc(C2=Nn3c(nnc3C3CCCCC3)SC2)cc1	.	.	1	.	5	.
Cc1ccccc1CN1CCCCC(NC(=O)c2ccc(Br)cc2)C1=O (centres undefined)	.	.	-2	.	-3	.
O=C(NN1C(=O)/C(=C/c2ccc(O)c([N+](=O)[O-])c2)SC1=S)c1ccccc1Cl	3	-3	5	28	2	45*	DAGLB confirm=42*
CCN1C(c2ccccc2)=C(c2ccccc2)S/C1=C/C=C1\SC(=S)N(C)C1=O	41	-9	2	43	5	39*	DAGLB confirm=22
Cc1ccc(NC(=O)Nc2cccnc2)cc1NC(=O)Nc1cccnc1	.	43	-1	1	-6	37*	DAGLB confirm=32
NC(Cc1ccccc1)c1csc(NC(=O)c2cccc(OC(F)(F)F)c2)n1 (centres undefined)	26	-20	6	5	2	.
Oc1c(Br)cc(Br)cc1/C=N/NC(=S)N[C@H]1CC2C=CC1C2 (some centres undefined)	0	34	5	2	-2	35*	DAGLB confirm=27
CCN(C(=O)[C@@H]1CC(=O)O[C@@H]1c1ccccc1)c1ccccc1	.	.	0	.	5	.
O=C(O)COc1ccc(/C=C/c2ccc3cccc([N+](=O)[O-])c3n2)cc1	.	-6	-6	6	5	5
CCCCCCCCN1C(=O)[C@@H](CC(=O)NCc2ccccc2)C[C@@]2(C(=O)OC)C1=C[C@H](C(C)C)O[C@@H]2C1CC1	.	.	-5	.	-5	.
O=C1NC(=Nc2ccccc2Cl)S/C1=C\c1cccc([N+](=O)[O-])c1O	.	-2	-4	2	1	36*	DAGLB confirm=32
COC(=O)C1CN(Cc2cn(Cc3ccc(Cl)cc3)nn2)CCS(=O)(=O)N1Cc1ccc(OC)cc1 (centres undefined)	.	.	-6	.	-4	.
CC(C)(C)S(=O)N1Cc2cc(C(=O)NCc3ccc(Oc4ccccc4)cc3)nc(-c3cccc(-c4cc5ccccc5o4)c3)c2[C@@H]1CCO (some centres undefined)	.	-6	.	2	.	.
CCc1nnc(NC(=O)CSc2ncnc3scc(-c4ccc(C)cc4)c23)s1	9	-6	7	-2	0	-1
O=C(Nc1cccc(C(F)(F)F)c1)c1cccc(NS(=O)(=O)c2ccc(Br)c(C(=O)O)c2)c1	-2	2	10	-1	8	2

Compound activity deposited in PubChem by several laboratories.
